Measured values reported in ChEMBL document CHEMBL1137716, “Novel modifications in the series of O-(2-phthalimidoethyl)-N-substituted thiocarbamates and their ring-opened congeners as non-nucleoside HIV-1 reverse transcriptase inhibitors” (Eur J Med Chem, 2009).
Active and inactive are the calls of the source. The rule behind the calls is not given here.

How the values were obtained:
[1] = tested on: Human immunodeficiency virus 1; test: Antiviral activity against wild type HIV1 3B in human MT4 cells assessed as protection against viral induced cytopathogenicity by MTT assay; assay type: functional, organism-based; details: Human immunodeficiency virus 1, 3B
Outline: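 MT-4 cells infected with HIV-1; 50% protection from virus-induced cytopathogenicity read by MTT method; EC50 in micromolar; mean of three separate experiments, triplicate samples varying under 10%.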

[2] = Cytotoxicity against mock-infected human MT4 cells by MTT assay; assay type: cell-based
Outline: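 Mock-infected MT-4 cells, tested in parallel with the antiviral assay; viability read by MTT method; CC50 is the concentration lowering viability by 50%; mean of three separate experiments, triplicate variation under 10%.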

[3] = tested on: Human immunodeficiency virus 1; test: Antiviral activity against HIV1 3B Y181C/K103N double mutant in human MT4 cells assessed as protection against viral induced cytopathogenicity by MTT assay; assay type: functional, organism-based
Outline: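 MT-4 cells infected with HIV-1 carrying the NNRTI-resistance mutation were assayed for protection from virus-induced cytopathogenicity, read out as cell viability by MTT. EC50 is the compound concentration giving 50% protection. Values are means of three separate experiments, with variation among triplicate samples under 10%. Efavirenz served as the reference.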

[4] = Selectivity index, ratio of CC50 for human MT4 cells to EC50 for HIV1 3B; assay type: toxicity, cell-based; details: read-out: Ratio CC50/EC50
Outline: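 Ratio of CC50 in mock-infected MT-4 cells to EC50 for protection from HIV-1 cytopathogenicity, both read by MTT method.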

| Structure (SMILES) | EC50 [1] [µM] | CC50 [2] [µM] | Activity [3] | selectivity ratio [4] |
| --- | --- | --- | --- | --- |
| Cc1ccc(NC(=S)OCCN2C(=O)c3ccccc3C2=O)cc1 | 0.02 |  |  |  |
| N#Cc1ccc(NC(=S)OCCN2C(=O)c3ccccc3C2=O)cc1 | 0.07 |  |  |  |
| Cc1ccc2c(c1)C(=O)N(CCOC(=S)Nc1ccc(C)c(Cl)c1)C2=O | 0.4 | 66 | inactive | 165 |
| Cc1ccc(Cl)cc1NC(=S)OCCNC(=O)c1ccccc1C(=O)O | 30 | > 100 |  | > 3.3 |
| COc1ccc(CCNC(=S)OCCN2C(=O)c3ccccc3C2=O)cc1OC | 8 | > 100 | inactive | > 12.5 |
| Cc1ccc2c(c1)C(=O)N(CCOC(=S)NC1CCCCC1)C2=O | 0.3 | > 100 | inactive | > 333 |
| Cc1ccc(NC(=S)OC[C@@H](C)NC(=O)c2ccccc2C(=O)O)cc1 | 2.3 | > 100 | inactive | > 43.5 |
| O=C1c2ccccc2C(=O)N1CCOC(=S)Nc1ccc(Cl)cc1 | 0.04 |  |  |  |
| Cc1ccc2c(c1)C(=O)N(CCOC(=S)Nc1ccc(Br)cc1)C2=O | 0.008 | 59 | inactive | 7380 |
| O=C1c2ccccc2C(=O)N1CCOC(=S)NC1CCCCCCC1 | 0.6 | > 100 |  | > 167 |
| O=C1c2ccccc2C(=O)N1CCOC(=S)Nc1ccccc1 | 1.2 |  |  |  |
| COc1ccc(Cl)cc1NC(=S)OCCN1C(=O)c2ccccc2C1=O | 48 | > 100 |  | > 2.1 |
| Cc1ccc2c(c1)C(=O)N(CCOC(=S)Nc1ccc(Cl)c(Cl)c1)C2=O | 0.2 | 50 | inactive | 250 |
| O=C(O)c1ccccc1C(=O)NCCOC(=S)Nc1ccc(Cl)c(Cl)c1Cl | 44 | > 100 | inactive | > 2.3 |
| Cc1ccc(NC(=S)OCCN2C(=O)c3ccccc3C2=O)cc1Cl | 0.8 | > 100 | inactive | > 125 |
| O=C(O)c1ccccc1C(=O)NCCOC(=S)Nc1c(F)c(F)cc(F)c1F | 71 | > 100 | inactive | > 1.4 |
| Cc1cc(Br)ccc1NC(=S)OCCN1C(=O)c2ccccc2C1=O | 19 | > 100 |  | > 5.3 |
| COc1ccc(NC(=S)OCCN2C(=O)c3ccccc3C2=O)cc1 | 0.03 |  |  |  |
| O=C1c2ccccc2C(=O)N1CCOC(=S)Nc1c(F)cccc1F | 7 | > 100 | inactive | > 14.3 |
| O=C1c2ccccc2C(=O)N1CCOC(=S)Nc1cc(Cl)cc(Cl)c1 | 12 | > 100 |  | > 8 |
| COc1ccc(CCNC(=S)OCCNC(=O)c2ccccc2C(=O)O)cc1OC | 63 | 100 | inactive | 1.6 |
| Cc1cc(Br)cc(C)c1NC(=S)OCCN1C(=O)c2ccccc2C1=O | 9 | > 100 | inactive | > 11.1 |
| Cc1cccc(Cl)c1NC(=S)OCCN1C(=O)c2ccccc2C1=O | 23 | > 100 |  | > 4.3 |
| CC(C)(C)c1ccc2c(c1)C(=O)N(CCOC(=S)Nc1ccc(Cl)cc1)C2=O | 1.2 | 55 | inactive | 45.8 |
| C[C@@H](COC(=S)Nc1ccc(Cl)cc1)N1C(=O)c2ccccc2C1=O | 0.2 | 84 | inactive | 420 |
| O=C(O)c1ccccc1C(=O)NCCOC(=S)Nc1cc(F)ccc1F | 51 | > 100 | inactive | > 2 |
| O=C1c2ccccc2C(=O)N1CCOC(=S)Nc1cccc(Cl)c1Cl | 30 | > 100 |  | > 3.3 |

| Structure (SMILES) | EC50 [1] [µM] | CC50 [2] [µM] | Activity [3] | selectivity ratio [4] |
| --- | --- | --- | --- | --- |
| O=C1c2ccccc2C(=O)N1CCOC(=S)Nc1ccc([N+](=O)[O-])cc1Cl | > 100 | > 100 |  |  |
| COc1ccc(NC(=S)OCCNC(=O)c2ccccc2C(=O)O)cc1OC | 16 | > 100 |  | > 6.2 |
| CC(COC(=S)Nc1ccc(Cl)cc1)N1C(=O)c2ccccc2C1=O (racemic) | 0.05 |  |  |  |
| Cc1ccc(Cl)cc1NC(=S)OCCN1C(=O)c2ccccc2C1=O | > 100 | > 100 |  |  |
| O=C1c2ccccc2C(=O)N1CCOC(=S)Nc1c(Cl)cc(Cl)cc1Cl | 10 | > 100 | inactive | > 10 |
| Cc1cc(Cl)ccc1NC(=S)OCCN1C(=O)c2ccccc2C1=O | 27 | > 100 |  | > 3.7 |
| Cc1ccc(NC(=S)OCCNC(=O)c2ccccc2C(=O)O)c(C)c1 | 53 | > 100 |  | > 1.9 |
| Cc1ccc(NC(=S)OCCN2C(=O)c3ccccc3C2=O)c(C)c1 | 6 | > 100 |  | > 16.7 |
| O=C1c2ccccc2C(=O)N1CCOC(=S)Nc1ccc(Cl)c(C(F)(F)F)c1 | 8 | 84 |  | 10.5 |
| C=CCNC(=S)OCCN1C(=O)c2ccccc2C1=O | > 100 | > 100 |  |  |
| O=C1c2ccccc2C(=O)N1CCOC(=S)Nc1ccc(Cl)cc1Cl | > 100 | > 100 |  |  |
| O=C1c2ccccc2C(=O)N1CCOC(=S)Nc1cc(Cl)ccc1Cl | 42 | > 100 |  | > 2.4 |
| O=C1c2ccccc2C(=O)N1CCOC(=S)NC1CC1 | > 100 | > 100 |  |  |
| O=C1c2ccccc2C(=O)N1CCOC(=S)Nc1ccc(I)cc1 | 0.02 |  |  |  |
| O=C1c2ccccc2C(=O)N1CCOC(=S)NCc1ccccc1 | 26 | > 100 |  | > 3.8 |
| COc1ccc(C)cc1NC(=S)OCCNC(=O)c1ccccc1C(=O)O | 88 | > 100 |  | > 1.1 |
| CCc1ccc(NC(=S)OCCN2C(=O)c3ccccc3C2=O)cc1 | 0.08 |  |  |  |
| Cc1cccc(C)c1NC(=S)OCCN1C(=O)c2ccccc2C1=O | 75 | > 100 |  | > 1.3 |
| CC(=O)c1ccc(NC(=S)OCCN2C(=O)c3ccccc3C2=O)cc1 | 0.14 |  |  |  |
| Cc1cc(C)cc(NC(=S)OCCN2C(=O)c3ccccc3C2=O)c1 | 4 | > 100 |  | > 25 |
| Cc1ccc(NC(=S)OCCNC(=O)c2ccccc2C(=O)O)cc1Cl | 4.3 | > 100 |  | > 23.2 |
| O=C1c2ccccc2C(=O)N1CCOC(=S)NCc1ccco1 | > 100 | > 100 | inactive |  |
| Cc1ccc2c(c1)C(=O)N(CCOC(=S)Nc1ccc(Cl)cc1)C2=O | 0.025 |  |  |  |
| O=C1c2ccccc2C(=O)N1CCOC(=S)Nc1c(Cl)cccc1Cl | 21 | > 100 |  | > 4.8 |
| O=C1c2ccccc2C(=O)N1CCOC(=S)NC1CCCC1 | 11 | > 100 |  | > 9.1 |
| O=C1c2ccccc2C(=O)N1CCOC(=S)Nc1ccc(Br)cc1 | 0.03 |  |  |  |
| O=C1c2ccccc2C(=O)N1CCOC(=S)Nc1ccc(F)cc1 | 0.1 |  |  |  |
